This note sets out measurements from ChEMBL document CHEMBL4706509, “Oligosaccharide-camptothecin conjugates as potential antineoplastic drugs: Design, synthesis and biological evaluation” (Eur J Med Chem, 2020).

The subject of one data set is HCT-116. Kind of data set: Antitumor activity against human HCT-116 cells assessed as inhibition of cell growth measured after 48 hrs by MTT assay. The data set is classed as functional, cell-based. The conditions noted are these: HCT-116, 48 h. In a few lines:
(§1)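 MTT assay; cells seeded in 96-well plates, exposed 48 h to freshly prepared compound at five concentrations, four replicate wells each; MTT (5 mg/mL) added for 4 h, formazan dissolved in DMSO, absorbance at 490 nm. IC50 by nonlinear regression; mean of three independent experiments.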
(In general: Tetrazolium assays rely on reduction of a dye to a coloured formazan, in cell work by metabolically active cells.)

In data set [1] the target is T1, DNA topoisomerase 1 (Homo sapiens) (UniProt P11387).
T1 sequence (whole entry): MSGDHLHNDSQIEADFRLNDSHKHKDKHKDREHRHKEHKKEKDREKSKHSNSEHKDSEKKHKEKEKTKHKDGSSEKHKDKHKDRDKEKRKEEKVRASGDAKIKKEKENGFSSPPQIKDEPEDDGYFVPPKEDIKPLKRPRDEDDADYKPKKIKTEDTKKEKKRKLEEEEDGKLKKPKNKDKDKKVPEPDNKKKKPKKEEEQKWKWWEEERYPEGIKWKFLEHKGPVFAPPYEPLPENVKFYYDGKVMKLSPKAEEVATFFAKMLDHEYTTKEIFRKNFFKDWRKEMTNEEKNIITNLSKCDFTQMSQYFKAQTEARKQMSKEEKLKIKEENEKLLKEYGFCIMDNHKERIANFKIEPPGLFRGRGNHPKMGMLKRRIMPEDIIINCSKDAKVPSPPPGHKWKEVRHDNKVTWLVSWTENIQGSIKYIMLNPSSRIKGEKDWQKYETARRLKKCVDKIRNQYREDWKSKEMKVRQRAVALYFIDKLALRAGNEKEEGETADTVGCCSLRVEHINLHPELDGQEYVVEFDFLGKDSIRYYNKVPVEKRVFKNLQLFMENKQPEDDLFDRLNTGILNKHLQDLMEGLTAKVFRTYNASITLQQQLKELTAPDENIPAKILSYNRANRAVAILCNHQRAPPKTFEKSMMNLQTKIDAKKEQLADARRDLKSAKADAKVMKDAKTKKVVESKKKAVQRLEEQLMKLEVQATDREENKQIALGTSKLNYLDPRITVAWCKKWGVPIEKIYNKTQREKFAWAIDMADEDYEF
Kind of data set: Inhibition of human recombinant Topoisomerase 1 using supercoiled pBR322 DNA as substrate at 100 uM incubated for 30 mins by ethidium bromide staining based agarose gel electrophoresis. In a few lines:
(§2)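 Cell-free relaxation assay: 1 U recombinant human Topo I with 0.5 µg supercoiled pBR322 in Topo I buffer (Tris-HCl pH 8.0, KCl, MgCl2, DTT, 0.1% BSA), 37 °C for 30 min. 10-HCPT and irinotecan as positive controls. Supercoiled, relaxed and nicked forms resolved on 0.8% agarose in TAE, 90 V for 2 h, ethidium bromide stained.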

The next data set relates to SW1990. Kind of data set: Antitumor activity against human SW1990 cells assessed as inhibition of cell growth measured after 48 hrs by MTT assay. The conditions noted are these: SW1990, 48 h. It is filed as functional, cell-based. In a few lines: as §1
The subject of the next data set is HEK293. Kind of data set: Cytotoxicity against human HEK293 cells assessed as reduction in cell viability measured after 48 hrs by MTT assay. The conditions noted are these: HEK293, 48 h. It is filed as cell-based. In a few lines:
as §1

The nature of data set [2]: Toxicity in iv dosed ICR mouse measured for 14 days. It is filed as organism-based. The conditions noted are these: in vivo, time 14 day.
Another data set has as its system HepG2. Kind of data set: Antitumor activity against human HepG2 cells assessed as inhibition of cell growth measured after 48 hrs by MTT assay. It is filed as functional, cell-based. Conditions: HepG2, 48 h. In a few lines: as §1
A short description of data set [3]: Ratio of test compound solubility to camptothecin solubility in 0.1 M Na2HPO4 solution at pH 7.4 incubated for 24 hrs by HPLC analysis. The data set is classed as physicochemical. The conditions noted are these: buffer, pH 7.4, 24 h.
A short description of data set [4]: Stability of compound in 10% phosphate buffer assessed as proportion of lactone form level at pH 7.4 measured after 48 hrs by HPLC analysis. Conditions: read-out: Drug metabolism. The data set is classed as physicochemical. In a few lines:
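1.0 mg dissolved in 50 mL 0.1 M phosphate buffer, pH 7.4, and shaken at 37 °C. […] Lactone versus carboxylate (ring-opened) form quantified by HPLC area normalisation. Mean of triplicate determinations.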

Data set [5] has as its target T1, DNA topoisomerase 1 (Homo sapiens). Kind of data set: Inhibition of human recombinant Topoisomerase 1 using supercoiled pBR322 DNA as substrate at 50 uM incubated for 30 mins by ethidium bromide staining based agarose gel electrophoresis. Put shortly:
as §2

Data set [6] is described as follows: Aqueous solubility of the compound in 0.1 M Na2HPO4 solution at pH 7.4 incubated for 24 hrs by HPLC analysis. It is filed as physicochemical. The conditions noted are these: for solubility at 24 h: 0.1 M Na2HPO4 solution, pH 7.4. In a few lines: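 Excess solid shaken in 0.2 mL 0.1 M phosphate buffer, pH 7.4, at 25 °C for 24 h, then filtered. Filtrate (100 µL) diluted to 1.5 mL and analysed by isocratic HPLC (CH3CN:H2O 40/60, 1.0 mL/min, 35 °C column, 254 nm). Concentration read from a calibration curve built from DMSO standards. Values are the mean of triplicate determinations, in mg/mL.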

pIC50: −log10 of the molar value. Values after ≈ are worked out from the molar mass of the structure shown. Active and inactive are the calls of the source. No cut-off for these calls is given here. A value given as a limit tells only on which side of the number the result lay.

The pIC50 is the IC50 on a negative log10 scale, so that one unit is a factor of ten. Usually LD50 stands for the dose at which mortality reaches 50%. For `CCc1c2c(nc3ccc(OC(=O)N4CCC(N5CCCCC5)CC4)cc13)-c1cc3c(c(=O)n1C2)COC(=O)[C@]3(O)CC` [IRINOTECAN], the pIC50 with HCT-116, in the data set with SW1990, in the data set on HEK293 and with HepG2 was under 4.00 each time. The inhibition result in data set [1] was “Active”. Further, the LD50 at 336 h in data set [2] was 85.1 mg/kg.

One may read the solubility as the dissolved amount per volume that the medium holds. High values mean a readily soluble substance, low ones a poorly soluble substance. For `CC[C@@]1(OC(=O)NCCOCCO[C@@H]2O[C@H](CO)[C@@H](O)[C@H](OC(N)=O)[C@@H]2O)C(=O)OCc2c1cc1n(c2=O)Cc2cc3ccccc3nc2-1`, the pIC50 in the data set on HCT-116 is 5.92; with SW1990 it was 5.28; in the data set with HEK293, 4.28; in the data set on HepG2, 6.05. Moreover, in data set [3], the Ratio worked out at 2717. Also, the inhibition result in data set [1] and in data set [5] was “Active” in each case. In addition, the remaining at 48 h in data set [4] came to 92%. This molecule also showed a solubility at 24 h in data set [6] of 16300 µg/mL (≈ 23800 µM).

In the case of `CC[C@@]1(O)C(=O)OCc2c1cc1n(c2=O)Cc2cc3ccccc3nc2-1` [CAMPTOTHECIN], the pIC50 in the data set with HCT-116 was 6.40; in the data set with SW1990, 6.70; in the data set with HEK293, 6.22; in the data set on HepG2, 6.40. In addition, the remaining at 48 h in data set [4] amounted to 5%. The molecule also yielded a solubility in data set [6] (buffer, pH 7.4, 24 h) of 60 µg/mL (≈ 172 µM).

Turning to `CC[C@@]1(OC(=O)NCCOCCO[C@@H]2O[C@H](COC(C)=O)[C@H](OC(C)=O)[C@H](OC(C)=O)[C@H]2OC(C)=O)C(=O)OCc2c1cc1n(c2=O)Cc2cc3ccccc3nc2-1`, the pIC50 in the data set with HCT-116 is 5.46; with SW1990, 4.80; with HEK293, under 4.00; in the data set with HepG2, 5.25. In addition, the inhibition entry in data set [1] and in data set [5] was “Active” each time. The remaining at 48 h in data set [4] worked out at 91%. This molecule registered a solubility at 24 h in data set [6] of 500 µg/mL (≈ 617 µM).

Take `CC[C@@]1(OC(=O)NCCOCCO[C@@H]2O[C@H](COC(C)=O)[C@@H](OC(C)=O)[C@H](OC(C)=O)[C@@H]2O[C@H]2O[C@H](COC(C)=O)[C@@H](OC(C)=O)[C@H](OC(N)=O)[C@H]2OC(C)=O)C(=O)OCc2c1cc1n(c2=O)Cc2cc3ccccc3nc2-1`: the pIC50 with HCT-116 was 5.89; in the data set on SW1990 it was 4.95; with HEK293 it was 5.82; in the data set on HepG2, 5.80. The inhibition entry in [1] and in [5] was “Active” in each case.
